According to ChEMBL document CHEMBL4665875, “Synthesis, biological evaluation and in silico modeling of novel pan-genotypic NS5A inhibitors” (Bioorg Med Chem, 2020):

Key:
[1] = Cytotoxicity against HCV genotype 1b NS5A infected human HuH7 cells assessed as reduction in cell viability measured after 72 hrs by CellTiter-Glo assay; settings: HuH7 cells infected with HCV genotype 1b NS5A
[2] = Oral bioavailability in Sprague-Dawley rat at 10 mg/kg, po measured after 24 hrs by LC-MS/MS analysis; assay type: ADME, organism-based; settings: in vivo
Outline: (§1)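 Male Sprague-Dawley rats (8–10 weeks), jugular-vein catheterized and fasted 12 h with water available. Oral dose of 10 mg/kg given in 0.5% methyl cellulose. Blood taken into EDTA at 15, 30 min and 1, 2, 4, 8 and 24 h. Plasma protein-precipitated with acetonitrile containing tolbutamide internal standard, held at −20 °C for 15 min, centrifuged, then analysed by LC-MS/MS.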

[3] = MRTlast in Sprague-Dawley rat at 10 mg/kg, po measured after 24 hrs by LC-MS/MS analysis; assay type: ADME, organism-based; settings: in vivo
Outline: as §1

[4] = MRT (0 to infinity) in Sprague-Dawley rat at 10 mg/kg, po measured after 24 hrs by LC-MS/MS analysis; assay type: ADME, organism-based; settings: in vivo
Outline: as §1

[5] = MRTlast in Sprague-Dawley rat at 2 mg/kg, iv measured after 24 hrs by LC-MS/MS analysis; assay type: ADME, organism-based; settings: in vivo
Outline: (§2)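 Male Sprague-Dawley rats (8–10 weeks), jugular-vein catheterized and fasted 12 h with water available. Intravenous dose of 2 mg/kg given in 10% DMSO/10% Solutol/80% 0.05 M N-methylglucamine. Blood taken into EDTA at 5, 15, 30 min and 1, 2, 4, 8 and 24 h. Plasma precipitated with acetonitrile plus tolbutamide internal standard, then analysed by LC-MS/MS.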

[6] = MRT (0 to infinity) in Sprague-Dawley rat at 2 mg/kg, iv measured after 24 hrs by LC-MS/MS analysis; assay type: ADME, organism-based; settings: in vivo
Outline: as §2

[7] = Half life in Sprague-Dawley rat at 2 mg/kg, iv measured after 24 hrs by LC-MS/MS analysis; assay type: ADME, organism-based; settings: in vivo
Outline: as §2

[8] = Half life in Sprague-Dawley rat at 10 mg/kg, po measured after 24 hrs by LC-MS/MS analysis; assay type: ADME, organism-based; settings: Sprague-Dawley, in vivo
Outline: as §1

[9] = Tmax in Sprague-Dawley rat at 2 mg/kg, iv measured after 24 hrs by LC-MS/MS analysis; assay type: ADME, organism-based; settings: in vivo
Outline: as §2

[10] = Tmax in Sprague-Dawley rat at 10 mg/kg, po measured after 24 hrs by LC-MS/MS analysis; assay type: ADME, organism-based; settings: Sprague-Dawley, in vivo, read-out: Tmax
Outline: as §1

[11] = Cmax in Sprague-Dawley rat at 2 mg/kg, iv measured after 24 hrs by LC-MS/MS analysis; assay type: ADME, organism-based; parameters: route intravenous, dose 2 mg/kg, time 24 hrs; settings: in vivo
Outline: as §2

[12] = Cmax in Sprague-Dawley rat at 10 mg/kg, po measured after 24 hrs by LC-MS/MS analysis; assay type: ADME, organism-based; parameters: route oral, time 24 hrs, dose 10 mg/kg; settings: Sprague-Dawley, in vivo, read-out: Cmax
Outline: as §1

[13] = AUClast in Sprague-Dawley rat at 2 mg/kg, iv measured after 24 hrs by LC-MS/MS analysis; assay type: ADME, organism-based; parameters: route intravenous, time 24 hrs, dose 2 mg/kg; settings: in vivo
Outline: as §2

[14] = AUClast in Sprague-Dawley rat at 10 mg/kg, po measured after 24 hrs by LC-MS/MS analysis; assay type: ADME, organism-based; parameters: route oral, dose 10 mg/kg, time 24 hrs; settings: in vivo
Outline: as §1

[15] = AUC (0 to infinity) in Sprague-Dawley rat at 2 mg/kg, iv measured after 24 hrs by LC-MS/MS analysis; assay type: ADME, organism-based; parameters: route intravenous, dose 2 mg/kg, time 24 hrs; settings: in vivo
Outline: as §2

[16] = AUC (0 to infinity) in Sprague-Dawley rat at 10 mg/kg, po measured after 24 hrs by LC-MS/MS analysis; assay type: ADME, organism-based; parameters: route oral, time 24 hrs, dose 10 mg/kg; settings: Sprague-Dawley, in vivo
Outline: as §1

COC(=O)N[C@H](C(=O)N1CCC[C@H]1c1ncc(-c2ccc(C#CC#Cc3cnc([C@@H]4CCCN4C(=O)[C@H](NC(=O)OC)c4ccccc4)[nH]3)c(-c3ccc(N4CCN(C)CC4)cc3)c2)[nH]1)C(C)C
CC50 at 72 h [1]: > 10 µM

COC(=O)N[C@H](C(=O)N1CCC[C@H]1c1ncc(-c2ccc(C#CC#Cc3cnc([C@@H]4CCCN4C(=O)[C@H](NC(=O)OC)c4ccccc4)[nH]3)c(N3CCN(C)CC3)c2)[nH]1)C(C)C
CC50 at 72 h [1]: > 10 µM

COC(=O)N[C@H](C(=O)N1CCC[C@H]1c1ncc(-c2ccc(C#CC#Cc3cnc([C@@H]4CCCN4C(=O)[C@H](NC(=O)OC)c4ccccc4)[nH]3)c(-c3cccc(C(C)(C)C)c3)c2)[nH]1)C(C)C
CC50 at 72 h [1]: > 10 µM

COC(=O)N[C@H](C(=O)N1CCC[C@H]1c1ncc(C#CC#Cc2c(F)cc(-c3cnc([C@@H]4CCCN4C(=O)[C@@H](NC(=O)OC)C(C)C)[nH]3)cc2-c2ccccc2)[nH]1)C(C)C
CC50 at 72 h [1]: > 10 µM

COC(=O)N[C@H](C(=O)N1CCC[C@H]1c1ncc(C#CC#Cc2ccc(-c3cnc([C@@H]4CCCN4C(=O)[C@@H](NC(=O)OC)C(C)C)[nH]3)cc2-c2ccc(C(C)(C)C)cc2)[nH]1)C(C)C
CC50 at 72 h [1]: > 10 µM

COC(=O)N[C@H](C(=O)N1CCC[C@H]1c1ncc(-c2ccc(C#CC#Cc3cnc([C@@H]4CCCN4C(=O)[C@H](NC(=O)OC)c4ccccc4)[nH]3)c(N(C)c3ccccc3)c2)[nH]1)C(C)C
CC50 at 72 h [1]: > 10 µM

COC(=O)N[C@H](C(=O)N1CCC[C@H]1c1ncc(-c2cc(C)c(C#CC#Cc3cnc([C@@H]4CCCN4C(=O)[C@H](NC(=O)OC)c4ccccc4)[nH]3)c(-c3ccccc3)c2)[nH]1)C(C)C
CC50 at 72 h [1]: > 10 µM

COC(=O)N[C@H](C(=O)N1CCC[C@H]1c1ncc(-c2ccc(C#CC#Cc3cnc([C@@H]4CCCN4C(=O)[C@H](NC(=O)OC)c4ccccc4)[nH]3)c(-c3cccc(-c4ccccc4)c3)c2)[nH]1)C(C)C
CC50 at 72 h [1]: > 10 µM

COC(=O)N[C@H](C(=O)N1CCC[C@H]1c1ncc(-c2ccc(C#CC#Cc3cnc([C@@H]4CCCN4C(=O)[C@H](NC(=O)OC)c4ccccc4)[nH]3)c(-c3ccccc3)c2)[nH]1)C(C)C.Cl.Cl
bioavailability [2]: 31%
MRT last at 24 h [3]: 2.8 h
MRT inf [4]: 3.1 h
MRT last at 24 h [5]: 1.2 h
MRT inf [6]: 1.3 h
half-life [7]: 72 min
half-life [8]: 96 min
Tmax [9]: 4.98 min
Tmax [10]: 2 h
Cmax [11]: 7760 ng/mL
Cmax [12]: 2980 ng/mL
AUC(0-t) at 24 h [13]: 8260 ng·h/mL
AUC(0-t) at 24 h [14]: 12600 ng·h/mL
AUC(0-inf) [15]: 8330 ng·h/mL
AUC(0-inf) [16]: 13100 ng·h/mL
CC50 at 72 h [1]: > 10 µM

COC(=O)N[C@H](C(=O)N1CCC[C@H]1c1ncc(-c2ccc(C#CC#Cc3cnc([C@@H]4CCCN4C(=O)[C@H](NC(=O)OC)c4ccccc4)[nH]3)c(Sc3ccccc3)c2)[nH]1)C(C)C
CC50 at 72 h [1]: > 10 µM

COC(=O)N[C@H](C(=O)N1CCC[C@H]1c1ncc(C#CC#Cc2ccc(-c3cnc([C@@H]4CCCN4C(=O)[C@@H](NC(=O)OC)C(C)C)[nH]3)cc2-c2ccc3ccccc3c2)[nH]1)C(C)C
CC50 at 72 h [1]: > 10 µM

COC(=O)N[C@H](C(=O)N1CCC[C@H]1c1ncc(C#CC#Cc2c(C)cc(-c3cnc([C@@H]4CCCN4C(=O)[C@@H](NC(=O)OC)C(C)C)[nH]3)cc2-c2ccccc2)[nH]1)C(C)C
CC50 at 72 h [1]: > 10 µM
